Laboratory results: PMC3268354 (Bioorganic & Medicinal Chemistry Letters, 2012)

Tested on: cPLA2α
Experiment: reported cPLA2α inhibition of training and test set compounds
Format: biochemical
Details: assigned from reported activity of training set compounds

Compound | Class (activity class assigned for HipHop refine model)
CCCCCCCCCCCCCCC(=O)C(=O)NCCCC(=O)O [Compound 1] | Active
O=C(COc1ccc(SCCCCCc2ccccc2)cc1)COc1ccc(C(=O)O)cc1 [Compound 6] | Highly active
CCCCCCCCCCOc1ccc(OCC(=O)COc2ccc(C(=O)O)cc2)cc1 [Compound 7] | Highly active
O=C(COc1ccc(SCCCCSc2nccs2)cc1)COc1ccc(C(=O)O)cc1 [Compound 14] | Active
O=C(COc1ccc(C(=O)O)cc1)COc1ccc(C(=O)NCCCCc2ccccc2)cc1 [Compound 16] | Inactive
CN(CCc1ccccc1)C(=O)CSc1ccc(OCC(=O)COc2ccc(C(=O)O)cc2)cc1 [Compound 17] | Inactive
Cn1ccnc1SCCCCOc1ccc(OCC(=O)COc2ccc(C(=O)O)cc2)cc1 [Compound 18] | Inactive

Tested on: cPLA2α-mediated AA release in human monocytes
Experiment: cPLA2α-mediated AA release in Ca2+-ionophore A23187-stimulated human monocytes
Format: cell-based
Details: human monocytes stimulated with A23187
Outline: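 Human monocytes were stimulated with Ca2+-ionophore A23187 in the presence of test compound, and arachidonic acid release was measured. Inhibition is expressed as IC50. A reference cPLA2α inhibitor was run as an assay control.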

Compound | inhibition of AA release
N-{(2S,4R)-4-(biphenyl-2-ylmethyl-isobutyl-amino)-1-[2-(2,4-difluorobenzoyl)-benzoyl]-pyrrolidin-2-ylmethyl}-3-[4-(2,4-dioxothiazolidin-5-ylidenemethyl)-phenyl]acrylamide [Compound 43] | inhibited AA release as expected
